{"source": "paper PMC7992179", "about": "(ACS Omega, 2021)", "key": {"[1]": {"tested_on": "motor coordination on rotating rod", "assay": "Neurotoxicity / minimal motor impairment, rotating rod", "type": "in vivo", "conditions": "rod observed 5 min, mean ± SEM, 10 mice", "in_short": "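White albino mice of either sex, 8–10 weeks, 25–35 g, were trained on a rotating rod (2.5 cm diameter, 25 cm high). After i.p. dosing (10, 30 or 50 mg/kg), motor coordination was scored over 5 min at 30 min and 4 h. Neurotoxicity meant failure to stay on the rod for 1 min. 10 mice per group; mean ± SEM.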"}, "MCF-7 cell line": {"tested_on": "MCF-7 cell line", "assay": "MTT cytotoxicity assay in MCF-7 cells", "type": "cell-based, human", "conditions": "48 h, MTT", "in_short": "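MCF-7 cells grown in Eagle's MEM with 10% FBS, 1% penicillin/streptomycin, 0.1 mM non-essential amino acids, 10 μg/mL insulin and 1 mM sodium pyruvate at 37 °C, 5% CO2. Trypsin/EDTA-harvested cells were seeded at 6 × 10^4 cells/mL and incubated overnight. Test compound (1–30 μM, or a fixed 30 μM screen against doxorubicin) was applied for 48 h. MTT 0.5 mg/mL for 4 h, DMSO, A570; % inhibition and IC50.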"}, "PTZ-induced convulsions": {"tested_on": "PTZ-induced convulsions", "assay": "PTZ-induced convulsions in mice", "type": "in vivo", "conditions": "5 mg/kg i.p., PTZ 70 mg/kg i.p., n = 10", "in_short": "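Overnight-fasted albino mice (n = 10 per group) received test compound at 5 mg/kg i.p., suspended in carboxymethylcellulose and sonicated. Controls were vehicle, PTZ alone and lamotrigine (dose-finding at 1–5 mg/kg). Clonic seizures were induced with PTZ 70 mg/kg i.p. Recorded: latency, convulsion duration, number of convulsions, protection, and a 0–6 seizure score (6 = death). Mean ± SEM; one-way ANOVA with Dunnett's test versus the PTZ group.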"}}, "data": [{"substance": "(1E,2Z)-N-[6-(2,3-Dichlorophenyl)-5-{(E)-[(2E)-3-phenylprop-2-en-1-ylidene]amino}-1,2,4-triazin-3-yl]prop-2-en-1-imine Zinc Chloride Coordinate Complex [4a]", "values": [{"measurement": "time on Rod", "setting": "[1]; dose 10 mg/kg i.p.", "result": "66.7 ± 15.1", "unit": "s"}, {"measurement": "time on Rod", "setting": "[1]; dose 30 mg/kg i.p.", "result": "45.4 ± 10.3", "unit": "s"}, {"measurement": "time on Rod", "setting": "[1]; dose 50 mg/kg i.p.", "result": "30.6 ± 4.2", "unit": "s"}, {"measurement": "IC50 ± SD", "setting": "MCF-7 cell line; MCF-7, 1–30 μM", "result": "inactive"}, {"measurement": "% inhibition/stimulation", "setting": "MCF-7 cell line; conc. 30 μM", "result": 0.00, "unit": "%"}, {"measurement": "average duration of seizure", "setting": "PTZ-induced convulsions; mean ± SEM", "result": "86.5 ± 5.0", "unit": "s"}, {"measurement": "latency time", "setting": "PTZ-induced convulsions; mean ± SEM", "result": "145.0 ± 23.4", "unit": "s"}, {"measurement": "seizure score", "setting": "PTZ-induced convulsions; mean ± SEM", "result": "15.0 ± 4.9", "unit": "counts"}, {"measurement": "mortality", "setting": "PTZ-induced convulsions", "result": 0.0, "unit": "counts"}]}]}
